Test results from ChEMBL document CHEMBL4007473, “Discovery of Potent and Orally Bioavailable GPR40 Full Agonists Bearing Thiophen-2-ylpropanoic Acid Scaffold” (J Med Chem, 2017).
Active and inactive are the calls of the source. The rule behind the calls is not given here.

Legend:
[1] = biological target: T1, Free fatty acid receptor 1 (Homo sapiens, UniProt O14842); experiment: Agonist activity at human GPR40 expressed in HEK293T cells transfected with 0.05 ug of GPR40 expression plasmid assessed as increase in intracellular Ca2+ flux by Fluo 4-AM dye based assay; type: functional, cell-based; conditions: HEK-293T
In short: (§1)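 Plasmid titration: HEK293T cells transiently transfected with 5 μg or 0.05 μg hGPR40 expression plasmid, plated on poly-D-lysine and held 24 h. Loaded with Fluo 4-AM (3 μM) and probenecid (2.5 mM) in HBSS/0.1% BSA for 90 min, washed, equilibrated 10 min. Ca2+ response measured as change in 585/525 ratio after compound addition; mean ± SD of three experiments.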

[2] = Cmax in Sprague-Dawley rat plasma at 10 mg/kg administered via oral gavage by LC/MS analysis; type: ADME, organism-based; design: dose 10 mg/kg, route oral
In short: (§2)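 Male SD rats (200 ± 20 g), acclimated 7 days, fasted overnight with water; n = 4 per route, 10 mg/kg by oral gavage or 1 mg/kg iv via tail vein. Plasma separated by centrifugation and stored at -80 ℃; drug measured by ESI triple-quadrupole LC-MS. Parameters from non-compartmental analysis, reported as mean ± SD. F = (AUCpo/Dosepo)/(AUCiv/Doseiv) × 100%.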

[3] = Tmax in Sprague-Dawley rat plasma at 10 mg/kg administered via oral gavage by LC/MS analysis; type: ADME, organism-based; in short: as §2
[4] = biological target: T2, Free fatty acid receptor 4 (Homo sapiens, UniProt Q5NUL3); experiment: Agonist activity at human GPR120 expressed in CHO cells assessed as increase in intracellular Ca2+ flux by Fluo 4-AM dye based assay; type: functional, cell-based
T2 sequence (Q5NUL3 whole entry): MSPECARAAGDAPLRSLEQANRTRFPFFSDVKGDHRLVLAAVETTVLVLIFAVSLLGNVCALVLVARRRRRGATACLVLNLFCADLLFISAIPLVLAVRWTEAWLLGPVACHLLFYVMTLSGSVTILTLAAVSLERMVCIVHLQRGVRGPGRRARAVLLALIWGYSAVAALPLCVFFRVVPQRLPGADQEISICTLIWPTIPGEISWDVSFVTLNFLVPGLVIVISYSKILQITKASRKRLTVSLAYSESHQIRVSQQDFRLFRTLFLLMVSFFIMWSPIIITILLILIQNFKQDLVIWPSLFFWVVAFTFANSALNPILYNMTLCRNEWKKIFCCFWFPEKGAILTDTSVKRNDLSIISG
In short: (§3)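 CHO cells stably expressing hGPR40 or hGPR120, seeded and incubated overnight at 37 ℃, 5% CO2. Loaded 90 min with Fluo 4-AM (3 μM) and probenecid (2.5 mM) in HBSS/0.1% BSA, washed, equilibrated 10 min. Ca2+ read as change in 585/525 ratio before and after compound addition; EC50 and Emax fitted from curves, Emax relative to reference agonist 4; mean ± SD, three independent experiments.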

[5] = Cmax in Sprague-Dawley rat plasma at 1 mg/kg, iv by LC/MS analysis; type: ADME, organism-based; design: dose 1 mg/kg, route intravenous; in short: as §2
[6] = biological target: T1, Free fatty acid receptor 1; experiment: Agonist activity at human GPR40 expressed in CHO cells assessed as increase in intracellular Ca2+ flux by Fluo 4-AM dye based assay; type: functional, cell-based
[7] = biological target: T1, Free fatty acid receptor 1; experiment: Agonist activity at human GPR40 expressed in HEK293T cells transfected with 5 ug of GPR40 expression plasmid assessed as increase in intracellular Ca2+ flux by Fluo 4-AM dye based assay; type: functional, cell-based; conditions: HEK-293T; in short: as §1
[8] = Oral bioavailability in Sprague-Dawley rat plasma at 10 mg/kg administered via gavage by LC/MS analysis; type: ADME, organism-based; in short: as §2
[9] = Half life in Sprague-Dawley rat plasma at 10 mg/kg administered via oral gavage by LC/MS analysis; type: ADME, organism-based; in short: as §2
Mus musculus = experiment: Antidiabetic activity in ICR mouse assessed as decrease in blood glucose AUC at 10 to 20 mg/kg, po administered 30 mins prior to glucose challenge measured 120 mins post dose by OGTT; type: functional, organism-based
In short: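 Six-week-old male ICR mice fasted 16 h, n = 10 per group, dosed orally in 0.5% methylcellulose/20% PEG400 (10 or 20 mg/kg). Oral glucose load 2.5 g/kg by gavage 30 min later. Tail-vein glucose read at -30, 0, 30, 60, 90 and 120 min; AUC0-120 min computed and compared with vehicle.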

[10] = biological target: T1, Free fatty acid receptor 1; experiment: Agonist activity at human GPR40 expressed in CHO cells assessed as increase in intracellular Ca2+ flux by Fluo 4-AM dye based assay relative to 3-(4-((2',6'-dimethylbiphenyl-3-yl)methoxy)phenyl)propanoic acid; type: functional, cell-based; in short: as §3
[11] = Mean residence time (last) in Sprague-Dawley rat plasma at 10 mg/kg administered via oral gavage by LC/MS analysis; type: ADME, organism-based; in short: as §2
[12] = AUC (0 to t) in Sprague-Dawley rat plasma at 1 mg/kg, iv by LC/MS analysis; type: ADME, organism-based; in short: as §2
[13] = biological target: Free fatty acid receptor 1 (Mus musculus) (UniProt Q76JU9); experiment: Agonist activity at GPR40 in mouse MIN6 cells assessed as increase in 25 mM glucose-stimulated insulin secretion at 300 nM after 1 hr by ELISA; type: cell-based
In short: (§4)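 MIN6 cells pre-incubated 2 h at 37 ℃ in KRBH buffer with 0.1% BSA, then stimulated 1 h at 37 ℃ with 2 mM or 25 mM glucose, alone or with test agents. Insulin secreted into supernatant quantified by ELISA; mean ± SD of four independent experiments, compared with DMSO.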

[14] = Inhibition of hepatobiliary transporter in Sprague-Dawley rat sandwich-cultured rat hepatocytes assessed as decrease in d8-TCA by measuring biliary excretion index at 1 to 25 uM incubated for 15 mins followed by d8-TCA addition measured after 15 mins by LC-MS/MS analysis; type: ADME; conditions: 0.25 h
In short: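 Sandwich-cultured hepatocytes from male SD rats exposed to compound 15 min in standard HBSS. Cells rinsed and pre-incubated 15 min at 37 ℃ in standard or Ca2+-free HBSS, then incubated 15 min with compound plus 1 µM d8-TCA. Washed with ice-cold PBS; cellular d8-TCA measured by LC-MS/MS. BEI = (A_HBSS – A_Ca-free)/A_HBSS × 100%.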

[15] = biological target: Free fatty acid receptor 1 (Mus musculus) (UniProt Q76JU9); experiment: Agonist activity at GPR40 in mouse MIN6 cells assessed as increase in 2 mM glucose-stimulated insulin secretion at 0.1 to 3 uM after 1 hr by ELISA; type: cell-based; in short: as §4
[16] = Mean residence time (last) in Sprague-Dawley rat plasma at 1 mg/kg, iv by LC/MS analysis; type: ADME, organism-based; in short: as §2
[17] = AUC (0 to t) in Sprague-Dawley rat plasma at 10 mg/kg administered via oral gavage by LC/MS analysis; type: ADME, organism-based; in short: as §2
[18] = biological target: Free fatty acid receptor 1 (Mus musculus) (UniProt Q76JU9); experiment: Agonist activity at GPR40 in mouse MIN6 cells assessed as increase in 25 mM glucose-stimulated insulin secretion at 10 uM after 1 hr by ELISA; type: cell-based; in short: as §4
[19] = biological target: T3, Peroxisome proliferator-activated receptor gamma (Homo sapiens, UniProt P37231); experiment: Agonist activity at PPARgamma (unknown origin) expressed in HEK293T cells by luciferase reporter gene assay; type: cell-based
T3 sequence (P37231 whole entry): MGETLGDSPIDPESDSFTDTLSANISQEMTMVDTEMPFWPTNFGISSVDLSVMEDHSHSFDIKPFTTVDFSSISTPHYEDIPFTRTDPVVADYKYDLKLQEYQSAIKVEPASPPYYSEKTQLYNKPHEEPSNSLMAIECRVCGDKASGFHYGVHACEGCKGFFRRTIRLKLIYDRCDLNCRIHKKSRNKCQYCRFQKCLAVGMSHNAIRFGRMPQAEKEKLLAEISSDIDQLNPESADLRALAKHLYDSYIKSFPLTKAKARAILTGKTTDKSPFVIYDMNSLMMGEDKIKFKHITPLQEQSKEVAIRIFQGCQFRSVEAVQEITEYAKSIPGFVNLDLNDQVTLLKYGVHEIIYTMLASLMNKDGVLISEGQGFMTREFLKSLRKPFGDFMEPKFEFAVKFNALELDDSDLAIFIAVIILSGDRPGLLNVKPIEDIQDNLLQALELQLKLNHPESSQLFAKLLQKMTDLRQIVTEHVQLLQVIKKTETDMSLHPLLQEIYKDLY

[20] = Half life in Sprague-Dawley rat plasma at 1 mg/kg, iv by LC/MS analysis; type: ADME, organism-based; in short: as §2

T1 sequence (O14842 whole entry): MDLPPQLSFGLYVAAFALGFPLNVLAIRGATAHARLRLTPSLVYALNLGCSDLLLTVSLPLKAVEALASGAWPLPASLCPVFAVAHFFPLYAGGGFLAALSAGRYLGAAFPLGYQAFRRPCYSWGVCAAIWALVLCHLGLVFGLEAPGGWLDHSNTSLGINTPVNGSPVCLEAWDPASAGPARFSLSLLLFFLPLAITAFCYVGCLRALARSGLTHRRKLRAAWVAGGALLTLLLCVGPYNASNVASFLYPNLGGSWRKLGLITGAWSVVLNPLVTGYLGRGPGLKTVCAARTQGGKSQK
Chain of Free fatty acid receptor 1 (Mus musculus) (Q76JU9 whole entry): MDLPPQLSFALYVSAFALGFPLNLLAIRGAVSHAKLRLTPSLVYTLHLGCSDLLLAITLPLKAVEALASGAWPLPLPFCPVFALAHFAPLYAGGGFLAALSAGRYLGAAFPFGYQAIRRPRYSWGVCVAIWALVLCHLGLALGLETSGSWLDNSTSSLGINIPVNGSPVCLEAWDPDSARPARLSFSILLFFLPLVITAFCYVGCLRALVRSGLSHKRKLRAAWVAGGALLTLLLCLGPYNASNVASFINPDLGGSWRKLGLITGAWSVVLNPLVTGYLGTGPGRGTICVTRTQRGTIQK

Activity [1]: Active | Cmax [2]: 834 ng/mL | Tmax [3]: 1 h | EC50 [4]: > 10 µM | Cmax [5]: 2180 ng/mL | EC50 [6]: 0.081 µM | Activity [7]: Active | bioavailability [8]: 13.3% | half-life [9]: 3.9 h | Emax [10]: 244% | MRT last [11]: 5 h | AUC(0-t) [12]: 3320 ng·h/mL | Activity [13]: Active | Activity [14]: Not Active | Activity [15]: inactive | MRT last [16]: 3.2 h | AUC(0-t) [17]: 4420 ng·h/mL | Activity [18]: Active | EC50 [19]: > 10 µM | half-life [20]: 3.8 h
SMILES: CC#C[C@@H](CC(=O)O)c1ccc(OCc2cccc(-c3c(C)cc(OCCCS(C)(=O)=O)cc3C)c2)s1
Activity (Mus musculus): Active
